{"source": "ChEMBL document CHEMBL1122938", "about": "“Ribavirin, tiazofurin, and selenazofurin: mononucleotides and nicotinamide adenine dinucleotide analogues. Synthesis, structure, and interactions with IMP dehydrogenase” (J Med Chem, 1985)", "key": {"[1]": {"experiment": "Uncompetitive Inhibitory activity against Inosine-5'-monophosphate dehydrogenase using IMP as viable substrate"}, "[2]": {"experiment": "Cytotoxicity against P388 cells in culture", "assay_type": "cell-based", "settings": "mouse, read-out: ID50 (the source's name); call rule not given here", "how_it_was_run": "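P388 cells in log-phase growth exposed in culture to each monophosphate or dinucleotide.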"}, "[3]": {"experiment": "Noncompetitive inhibitory activity against Inosine-5'-monophosphate dehydrogenase using NAD as viable substrate"}, "[4]": {"experiment": "Uncompetitive (mixed) inhibitory activity against Inosine-5'-monophosphate dehydrogenase using NAD as viable substrate"}, "[5]": {"experiment": "Noncompetitive inhibitory activity against Inosine-5'-monophosphate dehydrogenase using NAD as viable substrate"}, "[6]": {"experiment": "Noncompetitive Inhibitory activity against Inosine-5'-monophosphate dehydrogenase using IMP as viable substrate"}, "[7]": {"experiment": "Inhibitory activity against Inosine-5'-monophosphate dehydrogenase using IMP as viable substrate; Inactive."}, "[8]": {"experiment": "Inhibitory activity against Inosine-5'-monophosphate dehydrogenase using NAD as viable substrate; Inactive."}, "[9]": {"experiment": "Inhibitory activity against Inosine-5'-monophosphate dehydrogenase using IMP as viable substrate; Inactive"}, "[10]": {"experiment": "Inhibitory activity against Inosine-5'-monophosphate dehydrogenase using NAD as viable substrate; Inactive"}, "[11]": {"experiment": "Competitive Inhibitory activity against Inosine-5'-monophosphate dehydrogenase using IMP as viable substrate"}}, "data": [{"smiles": "NC(=O)c1csc([C@H]2O[C@@H](COP(=O)(O)OP(=O)(O)OC[C@H]3O[C@@H](n4cnc5c(N)ncnc54)[C@H](O)[C@@H]3O)[C@H](O)[C@@H]2O)n1", "values": [{"measurement": "Ki", "setting": "[1]", "result": 0.13, "unit": "µM"}, {"measurement": "CC50", "setting": "[2]", "result": 7.5, "unit": "µM"}, {"measurement": "Ki", "setting": "[3]", "result": 240, "unit": "nM"}]}, {"smiles": "NC(=O)c1c[se]c([C@H]2O[C@@H](COP(=O)(O)OP(=O)(O)OC[C@H]3O[C@@H](c4nc(C(N)=O)c[se]4)[C@H](O)[C@@H]3O)[C@H](O)[C@@H]2O)n1", "values": [{"measurement": "Ki", "setting": "[4]", "result": 240, "unit": "µM"}, {"measurement": "Ki", "setting": "[1]", "result": 190, "unit": "µM"}, {"measurement": "CC50", "setting": "[2]", "result": 0.6, "unit": "µM"}]}, {"smiles": "NC(=O)c1csc([C@@H]2O[C@H](COP(=O)(O)O)[C@@H](O)[C@H]2O)n1", "values": [{"measurement": "Ki", "setting": "[5]", "result": 405, "unit": "µM"}, {"measurement": "Ki", "setting": "[6]", "result": 265, "unit": "µM"}, {"measurement": "CC50", "setting": "[2]", "result": 10, "unit": "µM"}]}, {"smiles": "NC(=O)c1c[se]c([C@@H]2O[C@H](COP(=O)(O)O)[C@@H](O)[C@H]2O)n1", "values": [{"measurement": "Ki", "setting": "[5]", "result": 470, "unit": "µM"}, {"measurement": "Ki", "setting": "[6]", "result": 170, "unit": "µM"}, {"measurement": "CC50", "setting": "[2]", "result": 1.4, "unit": "µM"}]}, {"smiles": "NC(=O)c1csc([C@H]2O[C@@H](COP(=O)(O)OP(=O)(O)OC[C@H]3O[C@@H](c4nc(C(N)=O)cs4)[C@H](O)[C@@H]3O)[C@H](O)[C@@H]2O)n1", "values": [{"measurement": "Ki", "setting": "[4]", "result": 370, "unit": "µM"}, {"measurement": "Ki", "setting": "[1]", "result": 140, "unit": "µM"}, {"measurement": "CC50", "setting": "[2]", "result": 4.6, "unit": "µM"}]}, {"smiles": "NC(=O)c1ncn([C@@H]2O[C@H](COP(=O)(O)O)[C@@H](O)[C@H]2O)c1N", "values": [{"measurement": "CC50", "setting": "[2]", "result": "> 220", "unit": "µM"}, {"measurement": "Ki", "setting": "[7]", "result": "Not Active"}, {"measurement": "Ki", "setting": "[8]", "result": "Not Active"}]}, {"smiles": "NC(=O)c1c[se]c(C2O[C@@H](COP(=O)(O)OP(=O)(O)OC[C@H]3OC(n4cnc5c(N)ncnc54)[C@H](O)[C@@H]3O)[C@H](O)[C@@H]2O)n1", "note": "(stereo not given in full)", "values": [{"measurement": "Ki", "setting": "[1]", "result": 0.05, "unit": "µM"}, {"measurement": "CC50", "setting": "[2]", "result": 9.8, "unit": "µM"}, {"measurement": "Ki", "setting": "[3]", "result": 40, "unit": "nM"}]}, {"smiles": "NC(=O)c1ncn(C2O[C@H](COP(=O)(O)OP(=O)(O)OC[C@H]3OC(n4cnc5c(N)ncnc54)[C@H](O)[C@@H]3O)[C@H](O)[C@@H]2O)c1N", "note": "(stereo not given in full)", "values": [{"measurement": "Ki", "setting": "[9]", "result": "Not Active"}, {"measurement": "Ki", "setting": "[10]", "result": "Not Active"}, {"measurement": "CC50", "setting": "[2]", "result": 78, "unit": "µM"}]}, {"smiles": "NC(=O)c1ncn(C2O[C@H](COP(=O)(O)OP(=O)(O)OC[C@H]3OC(n4cnc5c(N)ncnc54)[C@H](O)[C@@H]3O)[C@H](O)[C@@H]2O)n1", "note": "(stereo not given in full)", "values": [{"measurement": "Ki", "setting": "[6]", "result": 148, "unit": "µM"}, {"measurement": "CC50", "setting": "[2]", "result": 40, "unit": "µM"}, {"measurement": "Ki", "setting": "[3]", "result": 235000, "unit": "nM"}]}, {"smiles": "NC(=O)c1ncn([C@@H]2O[C@H](COP(=O)(O)O)[C@@H](O)[C@H]2O)n1", "note": "[RIBAVIRIN MONOPHOSPHATE]", "values": [{"measurement": "Ki", "setting": "[11]", "result": 4.18, "unit": "µM"}, {"measurement": "CC50", "setting": "[2]", "result": 65, "unit": "µM"}, {"measurement": "Ki", "setting": "[3]", "result": 2240, "unit": "nM"}]}]}
